In ChEMBL document CHEMBL3808346, “Optimization of the phenylurea moiety in a phosphoinositide 3-kinase (PI3K) inhibitor to improve water solubility and the PK profile by introducing a solubilizing group and ortho substituents” (Bioorg Med Chem, 2016):
≈ marks a conversion by molar mass, not a printed value.

Legend:
[1] = Solubility of compound in FaSSIF at pH 6.5 by HPLC-UV analysis; assay type: physicochemical
Summary of the method: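 A 4-mM or 1-mM DMSO stock was freeze-dried and the residue taken up in FaSSIF (pH 6.5: sodium taurocholate, lecithin, KH2PO4, KCl, NaOH). Sonicated 10 min, shaken 2 h, centrifuged 10 min at 3000 rpm and filtered. Filtrate measured by HPLC-UV against each compound's calibration curve.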

[2] = biological target: PI3-kinase p110-alpha/p85-alpha (Homo sapiens, UniProt P42336); assay: Inhibition of human PI3K p110alpha/p85alpha expressed in baculovirus preincubated for 20 mins followed by addition of phosphorylate phosphatidylinositol-4,5-bisphosphate as substrate and ATP measured after 15 mins by AlphaScreen competition assay
Summary of the method: (§1)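 Purified baculovirus-expressed human p110/p85α preincubated with compound 20 min at room temperature. Then 4 µM PI(4,5)P2 and 10 µM ATP (5 mM Hepes pH 7.5, 2.5 mM MgCl2) added for 15 min at 37 °C. PIP3 product detected by AlphaScreen competition using GST-GRP1, biotin-PIP3 and anti-GST acceptor/streptavidin donor beads, 1 h at room temperature.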

[3] = Cmax in Balb/c nude mouse at 50 mg/kg, po measured after 24 hrs by LC-MS/MS analysis; assay type: ADME, organism-based; parameters: dose 50 mg/kg, route oral; conditions: in vivo
Summary of the method: (§2)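 Female BALB/c-nu mice, n=2 per group, single oral dose of 50 mg/kg given as a solution in 10% DMSO, 10% Cremophor EL, 15% PEG400, 15% HPCD. Heparinized blood drawn at 0.25, 2, 4, 7 and 24 h; plasma stored at –80 °C. Plasma levels by LC–MS/MS; parameters by non-compartmental analysis.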

[4] = AUC in Balb/c nude mouse at 50 mg/kg, po measured after 24 hrs by LC-MS/MS analysis; assay type: ADME, organism-based; parameters: dose 50 mg/kg, time < 24 hr, route oral; conditions: in vivo; summary of the method: as §2
[5] = biological target: PI3K p110 beta/p85 alpha (Homo sapiens, UniProt P42338); assay: Inhibition of human PI3K p110beta/p85alpha expressed in baculovirus preincubated for 20 mins followed by addition of phosphorylate phosphatidylinositol-4,5-bisphosphate as substrate and ATP measured after 15 mins by AlphaScreen competition assay; summary of the method: as §1
[6] = Antiproliferative activity against PTEN negative human PC3 cells measured after 96 hrs by CCK-8 assay; assay type: functional, cell-based; conditions: PC-3, 96 h
Summary of the method: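 PC-3 prostate cells (ATCC) exposed to a range of compound concentrations for 96 hours; growth inhibition read with Cell Counting Kit-8.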

[7] = Antitumor activity PTEN negative human PC3 cells xenografted into nude mouse assessed as tumor growth inhibition at 6.25 mg/kg, qd administered orally for 11 days; assay type: functional; conditions: PC-3, po, 264 h, read-out: TGI
Summary of the method: (§3)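 PC-3 grown as subcutaneous tumors in nude mice; dosing began (day 0) at about 130 mm3. Four mice per group, randomized to vehicle or drug by oral sonde once daily on days 0–10; vehicle 10% DMSO, 10% Cremophor EL, 15% PEG400, 15% HPCD. TV = (L W²)/2; TGI = [1 − (T − T0)/(C − C0)] × 100; body weight as W/W0 × 100.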

[8] = Permeability of compound by PAMPA method; assay type: ADME; conditions: read-out: permeability
[9] = tested on: Mus musculus; assay: Toxicity in nude mouse xenografted with PTEN negative human PC3 cells assessed as body weight loss; assay type: organism-based, PC-3; conditions: in vivo; summary of the method: as §3
[10] = Metabolic stability in mouse liver microsomes assessed as clearance; assay type: ADME; conditions: read-out: CLH
[11] = Metabolic stability in human liver microsomes assessed as clearance; assay type: ADME; conditions: read-out: CLH

Chain of PI3-kinase p110-alpha/p85-alpha (P27986 whole entry): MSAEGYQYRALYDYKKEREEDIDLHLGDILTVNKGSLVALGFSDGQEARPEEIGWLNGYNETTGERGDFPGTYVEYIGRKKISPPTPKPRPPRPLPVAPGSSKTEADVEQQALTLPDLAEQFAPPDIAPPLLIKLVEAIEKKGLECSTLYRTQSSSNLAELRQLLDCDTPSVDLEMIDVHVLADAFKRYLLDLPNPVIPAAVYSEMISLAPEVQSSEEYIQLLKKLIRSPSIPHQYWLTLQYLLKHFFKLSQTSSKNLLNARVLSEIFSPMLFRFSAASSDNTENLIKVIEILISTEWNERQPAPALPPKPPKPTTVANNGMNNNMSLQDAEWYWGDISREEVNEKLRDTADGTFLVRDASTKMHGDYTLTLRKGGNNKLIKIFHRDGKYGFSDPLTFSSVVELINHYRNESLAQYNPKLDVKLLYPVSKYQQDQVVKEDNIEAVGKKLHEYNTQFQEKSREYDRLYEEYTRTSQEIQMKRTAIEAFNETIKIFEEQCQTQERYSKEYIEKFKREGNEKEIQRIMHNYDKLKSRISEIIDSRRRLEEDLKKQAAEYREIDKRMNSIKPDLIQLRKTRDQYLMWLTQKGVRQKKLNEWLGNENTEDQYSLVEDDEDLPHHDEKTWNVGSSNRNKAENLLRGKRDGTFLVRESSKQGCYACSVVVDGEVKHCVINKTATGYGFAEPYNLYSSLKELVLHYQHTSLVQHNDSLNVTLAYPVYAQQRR
Chain of PI3-kinase p110-alpha/p85-alpha (P42336 whole entry): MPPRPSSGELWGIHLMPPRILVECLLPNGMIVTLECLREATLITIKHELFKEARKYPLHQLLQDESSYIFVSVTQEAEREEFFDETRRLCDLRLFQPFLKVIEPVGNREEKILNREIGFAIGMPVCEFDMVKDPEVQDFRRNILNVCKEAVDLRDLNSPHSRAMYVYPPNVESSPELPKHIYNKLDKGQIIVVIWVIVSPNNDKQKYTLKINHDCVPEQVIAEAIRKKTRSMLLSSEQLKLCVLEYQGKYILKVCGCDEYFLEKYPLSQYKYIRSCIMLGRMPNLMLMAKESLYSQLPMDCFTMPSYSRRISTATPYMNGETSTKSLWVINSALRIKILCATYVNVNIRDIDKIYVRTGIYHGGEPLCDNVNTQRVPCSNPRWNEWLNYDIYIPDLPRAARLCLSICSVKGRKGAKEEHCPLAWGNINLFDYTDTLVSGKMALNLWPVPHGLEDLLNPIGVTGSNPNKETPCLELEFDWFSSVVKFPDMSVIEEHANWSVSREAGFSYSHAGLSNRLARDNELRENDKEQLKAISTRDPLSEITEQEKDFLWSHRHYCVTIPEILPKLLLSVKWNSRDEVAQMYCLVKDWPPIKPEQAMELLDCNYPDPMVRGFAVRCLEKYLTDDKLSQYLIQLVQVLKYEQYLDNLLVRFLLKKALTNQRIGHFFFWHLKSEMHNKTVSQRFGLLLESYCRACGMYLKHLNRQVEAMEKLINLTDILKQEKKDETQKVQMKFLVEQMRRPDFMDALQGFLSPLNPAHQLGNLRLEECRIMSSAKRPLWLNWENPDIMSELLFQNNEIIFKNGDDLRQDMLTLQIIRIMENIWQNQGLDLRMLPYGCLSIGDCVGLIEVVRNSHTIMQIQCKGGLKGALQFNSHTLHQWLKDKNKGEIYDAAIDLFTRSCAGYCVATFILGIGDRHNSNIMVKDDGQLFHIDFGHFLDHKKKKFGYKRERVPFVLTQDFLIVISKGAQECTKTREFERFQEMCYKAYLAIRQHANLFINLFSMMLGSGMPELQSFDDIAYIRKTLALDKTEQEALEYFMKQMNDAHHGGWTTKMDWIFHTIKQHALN
Chain of PI3K p110 beta/p85 alpha (P27986 whole entry): as the sequence (P27986 whole entry) above
Chain of PI3K p110 beta/p85 alpha (P42338 whole entry): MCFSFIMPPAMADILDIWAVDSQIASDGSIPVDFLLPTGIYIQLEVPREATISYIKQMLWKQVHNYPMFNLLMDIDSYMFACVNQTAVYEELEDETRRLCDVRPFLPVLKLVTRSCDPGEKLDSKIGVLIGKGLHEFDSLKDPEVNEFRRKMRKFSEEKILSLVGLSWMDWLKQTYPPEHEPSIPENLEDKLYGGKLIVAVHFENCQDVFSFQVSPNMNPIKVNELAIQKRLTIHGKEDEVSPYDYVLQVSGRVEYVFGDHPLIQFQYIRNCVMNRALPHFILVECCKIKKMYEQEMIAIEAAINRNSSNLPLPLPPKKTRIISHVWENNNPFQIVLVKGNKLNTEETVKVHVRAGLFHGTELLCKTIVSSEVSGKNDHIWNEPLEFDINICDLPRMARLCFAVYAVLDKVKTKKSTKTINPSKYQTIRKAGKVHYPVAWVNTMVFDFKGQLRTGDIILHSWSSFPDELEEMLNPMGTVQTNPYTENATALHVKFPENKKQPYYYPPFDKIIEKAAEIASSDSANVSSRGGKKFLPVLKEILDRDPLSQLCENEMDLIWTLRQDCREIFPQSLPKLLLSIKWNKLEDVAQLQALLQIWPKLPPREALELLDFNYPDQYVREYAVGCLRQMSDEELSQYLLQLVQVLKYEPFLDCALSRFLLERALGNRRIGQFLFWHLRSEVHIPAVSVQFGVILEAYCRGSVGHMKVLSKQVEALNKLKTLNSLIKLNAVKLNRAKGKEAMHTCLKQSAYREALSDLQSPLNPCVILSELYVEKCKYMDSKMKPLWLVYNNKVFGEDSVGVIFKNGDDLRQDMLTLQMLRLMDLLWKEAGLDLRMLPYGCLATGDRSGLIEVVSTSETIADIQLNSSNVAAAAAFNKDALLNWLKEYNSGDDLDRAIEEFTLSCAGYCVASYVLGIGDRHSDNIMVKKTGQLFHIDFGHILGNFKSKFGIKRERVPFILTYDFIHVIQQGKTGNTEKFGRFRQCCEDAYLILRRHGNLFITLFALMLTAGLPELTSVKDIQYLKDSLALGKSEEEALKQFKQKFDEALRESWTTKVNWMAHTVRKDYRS

SMILES	solubility [1] [µg/mL]	IC50 [2] [nM]	IC50 [6] [nM]	further results
Nc1ncc(-c2nc(N3CCOCC3)nc3c2CCN3c2cccnc2)cn1	< 12	–	–	–
Cc1ccccc1NC(=O)N1CCc2c(-c3cnc(N)nc3)nc(N3CCOCC3)nc21	< 14	52	–	–
Nc1ncc(-c2nc(N3CCOCC3)nc3c2CCN3C(=O)Nc2ccccc2)cn1	< 3	–	–	Cmax [3]: 104 ng/mL; AUC at 24 h [4]: 437 ng·h/mL
CCN1CCN(c2cc(F)c(NC(=O)N3CCc4c(-c5cnc(N)nc5)nc(N5CCOCC5)nc43)c(F)c2)CC1	20 (≈ 35.3 µM)	–	58	Cmax [3]: 460 ng/mL; AUC at 24 h [4]: 5680 ng·h/mL; IC50 [5]: 7 nM; inhibition in vivo at 6.25 mg/kg [7]: 82%; Papp [8]: 1.1 ×10⁻⁶ cm/s; Activity [9]: Non-toxic; microsomal CLint [10]: 7.6 µL/min/mg; microsomal CLint [11]: 2.2 µL/min/mg
CN(C(=O)N1CCc2c(-c3cnc(N)nc3)nc(N3CCOCC3)nc21)c1ccccc1	< 3	130	–	–
CC(C)c1ccccc1NC(=O)N1CCc2c(-c3cnc(N)nc3)nc(N3CCOCC3)nc21	13 (≈ 28.2 µM)	81	–	–
Cc1nc(N)ncc1-c1nc(N2CCOCC2)nc2c1CCN2c1cccnc1	56 (≈ 143 µM)	260	–	–
CCc1ccccc1NC(=O)N1CCc2c(-c3cnc(N)nc3)nc(N3CCOCC3)nc21	–	64	–	–
CCN1CCN(c2ccc(NC(=O)N3CCc4c(-c5cnc(N)nc5)nc(N5CCOCC5)nc43)c(C)c2)CC1	11 (≈ 20.2 µM)	–	210	–
CCN1CCN(C(=O)c2ccc(NC(=O)N3CCc4c(-c5cnc(N)nc5)nc(N5CCOCC5)nc43)c(C)c2)CC1	< 18	26	250	–
